Measurements published in ChEMBL document CHEMBL2331536, “Indenoindolone derivatives as topoisomerase II-inhibiting anticancer agents” (Bioorg Med Chem Lett, 2013).
The source made the active and inactive calls. No cut-off for these calls is given here.

Tests used:
[1] = molecular target: DNA topoisomerase 2-alpha (Homo sapiens) (UniProt P11388); experiment: Inhibition of human topoisomerase 2alpha at 100 uM incubated for 30 mins at 37 degC by agarose-gel electrophoresis based ATP-dependent kDNA decatenation assay
Procedure, shortened: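 Commercial topoisomerase drug-screening kit, in vitro ATP-dependent assay. kDNA treated with hTopoIIα plus test agent or 100 µM etoposide, 37 °C, 30 min. Run on 1% agarose gel in TAE buffer; decatenated product quantified.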

HEK293 = experiment: Cytotoxicity against HEK293 cells after 48 hrs by MTT assay; assay type: functional; conditions: Homo sapiens, HEK293, 48 h; read-out: LC50 (the source's name)
Procedure, shortened: (§1)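 HEK-293 (ATCC CRL-1573) or normal monkey kidney Vero (ATCC CCL-81) cells were plated, then exposed to a range of compound concentrations for 48 h. MTT was added, and the formazan was dissolved in detergent solution and read at 570 nm. LC50 is the concentration giving 50% cell death. Data are the mean SD of three separate experiments.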

Nucleic Acid = experiment: Induction of DNA intercalation in negatively Escherichia coli super coiled small circular plasmid DNA assessed as retradation of DNA migration at 100 uM incubated for 20 mins at 37 degC by agarose-gel electrophoresis; assay type: nucleic-acid assay
Procedure, shortened: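 250 ng negatively supercoiled small circular plasmid DNA (from E. coli) incubated with test agent or ethidium bromide, 37 °C, 20 min. Products resolved on 1% agarose gel in TAE buffer.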

[2] = Cytotoxicity against african green monkey Vero cells after 48 hrs by MTT assay; assay type: cell-based; conditions: chlorocebus sabaeus, read-out: LC50; procedure, shortened: as §1
[3] = molecular target: T1, DNA topoisomerase 1 (Homo sapiens) (UniProt P11387); experiment: Inhibition of human DNA topoisomerase 1 assessed as effect on relaxation of negatively super colied DNA at 100 uM incubated for 30 mins at 37 degC by agarose-gel electrophoresis
T1 sequence (whole entry): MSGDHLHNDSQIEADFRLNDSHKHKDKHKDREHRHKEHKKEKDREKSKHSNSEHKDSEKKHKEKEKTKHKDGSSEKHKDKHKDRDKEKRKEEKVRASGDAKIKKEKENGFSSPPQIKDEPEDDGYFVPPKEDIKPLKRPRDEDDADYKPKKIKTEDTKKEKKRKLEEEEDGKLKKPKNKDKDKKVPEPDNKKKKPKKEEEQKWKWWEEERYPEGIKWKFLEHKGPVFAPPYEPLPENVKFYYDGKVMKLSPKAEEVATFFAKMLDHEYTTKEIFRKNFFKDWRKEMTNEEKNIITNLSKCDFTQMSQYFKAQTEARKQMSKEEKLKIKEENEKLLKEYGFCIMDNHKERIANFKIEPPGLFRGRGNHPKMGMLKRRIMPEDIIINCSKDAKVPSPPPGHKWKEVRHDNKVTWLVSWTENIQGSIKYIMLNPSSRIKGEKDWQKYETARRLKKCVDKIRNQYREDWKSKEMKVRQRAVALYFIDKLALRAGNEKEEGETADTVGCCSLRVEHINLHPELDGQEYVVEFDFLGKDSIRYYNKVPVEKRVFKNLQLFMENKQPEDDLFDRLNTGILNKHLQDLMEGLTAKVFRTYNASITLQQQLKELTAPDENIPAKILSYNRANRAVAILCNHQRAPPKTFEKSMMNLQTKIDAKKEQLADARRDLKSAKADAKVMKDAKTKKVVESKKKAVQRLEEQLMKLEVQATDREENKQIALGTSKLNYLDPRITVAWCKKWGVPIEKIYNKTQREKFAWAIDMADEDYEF
Procedure, shortened: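 Negatively supercoiled DNA treated with human topoisomerase I plus test agent or 100 µM camptothecin, 37 °C, 30 min. Relaxation judged on 1% agarose gel electrophoresis in TAE buffer.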

DNA topoisomerase 2-alpha (Homo sapiens), sequence (P11388 whole entry): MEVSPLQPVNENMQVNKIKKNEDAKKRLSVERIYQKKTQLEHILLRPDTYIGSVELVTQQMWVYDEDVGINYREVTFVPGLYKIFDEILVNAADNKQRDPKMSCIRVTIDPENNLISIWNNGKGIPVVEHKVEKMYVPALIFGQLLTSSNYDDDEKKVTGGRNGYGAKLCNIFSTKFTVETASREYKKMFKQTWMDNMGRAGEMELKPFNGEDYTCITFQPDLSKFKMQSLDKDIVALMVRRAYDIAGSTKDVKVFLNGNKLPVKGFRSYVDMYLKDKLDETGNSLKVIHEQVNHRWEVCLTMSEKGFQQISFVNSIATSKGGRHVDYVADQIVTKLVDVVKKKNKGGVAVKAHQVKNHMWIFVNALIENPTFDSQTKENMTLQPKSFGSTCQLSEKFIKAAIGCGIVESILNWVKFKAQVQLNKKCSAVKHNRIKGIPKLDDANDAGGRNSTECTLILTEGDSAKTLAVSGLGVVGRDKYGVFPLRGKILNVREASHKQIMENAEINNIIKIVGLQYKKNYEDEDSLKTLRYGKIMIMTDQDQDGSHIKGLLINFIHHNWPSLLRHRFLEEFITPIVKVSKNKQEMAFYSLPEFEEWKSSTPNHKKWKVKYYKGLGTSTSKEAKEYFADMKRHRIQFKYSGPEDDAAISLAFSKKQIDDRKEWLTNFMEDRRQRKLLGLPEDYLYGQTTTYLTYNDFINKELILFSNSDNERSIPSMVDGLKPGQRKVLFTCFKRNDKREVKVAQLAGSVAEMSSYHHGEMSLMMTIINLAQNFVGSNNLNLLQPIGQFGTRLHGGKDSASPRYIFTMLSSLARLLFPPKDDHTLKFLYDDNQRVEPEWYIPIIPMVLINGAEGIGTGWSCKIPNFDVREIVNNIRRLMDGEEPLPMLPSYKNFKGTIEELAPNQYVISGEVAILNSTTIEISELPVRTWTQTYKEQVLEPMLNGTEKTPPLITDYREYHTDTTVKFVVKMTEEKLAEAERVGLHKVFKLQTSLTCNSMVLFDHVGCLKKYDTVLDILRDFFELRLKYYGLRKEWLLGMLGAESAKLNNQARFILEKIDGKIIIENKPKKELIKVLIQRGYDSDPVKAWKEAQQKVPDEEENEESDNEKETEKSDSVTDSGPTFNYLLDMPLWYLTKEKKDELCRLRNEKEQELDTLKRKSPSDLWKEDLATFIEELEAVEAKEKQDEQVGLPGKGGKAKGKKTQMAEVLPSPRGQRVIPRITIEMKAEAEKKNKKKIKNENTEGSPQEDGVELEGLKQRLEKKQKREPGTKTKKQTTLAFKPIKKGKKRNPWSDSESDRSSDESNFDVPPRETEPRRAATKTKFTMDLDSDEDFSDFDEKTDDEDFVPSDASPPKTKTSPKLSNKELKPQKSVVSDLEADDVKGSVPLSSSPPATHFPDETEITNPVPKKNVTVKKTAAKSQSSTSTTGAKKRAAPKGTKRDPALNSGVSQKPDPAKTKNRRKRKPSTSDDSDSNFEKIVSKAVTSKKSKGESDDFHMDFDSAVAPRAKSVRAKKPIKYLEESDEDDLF

SMILES | inhibition [1] | CC50 (HEK293) [µM] | Activity (Nucleic Acid) | CC50 at 48 h [2] [µM] | inhibition [3]
Cc1ccc(N/N=C2\c3ccccc3-c3c2c2ccccc2n3C)cc1 | Active |  |  |  | 
O=C(N/N=C1\c2ccccc2-c2c1c1ccccc1n2Cc1ccccc1)Nc1ccccc1 | Active |  |  |  | 
c1ccc(Cn2c3c(c4ccccc42)/C(=N/Nc2ccccc2)c2ccccc2-3)cc1 | Active |  |  |  | 
COc1ccc(N/N=C2\c3ccccc3-c3c2c2ccccc2n3Cc2ccccc2)cc1 | Active |  |  |  | 
c1ccc(N/N=C2\c3ccccc3-c3[nH]c4ccccc4c32)cc1 | Active |  |  |  | 
COc1ccc2c(c1)C(O)c1c-2n(C)c2ccccc12 (centres undefined) | Active | 4 | inactive | 30 | inactive
O=c1[nH]cc(F)c(=O)[nH]1 [FLUOROURACIL] |  | 25 |  |  | 
COc1cc2c(c(OC)c1OC)-c1c(c3ccccc3n1C)C2O (centres undefined) | Active | 8 | inactive | 40 | inactive
Cn1c2c(c3ccccc31)/C(=N/NC(=O)Nc1ccccc1)c1ccccc1-2 | Active |  |  |  | 
COc1ccc(N/N=C2/c3cc(OC)c(OC)c(OC)c3-c3c2c2ccccc2n3C)cc1 | Active |  |  |  | 
CC[n+]1c(-c2ccccc2)c2cc(N)ccc2c2ccc(N)cc21 |  |  | Active |  | 
COc1ccc2c(c1)/C(=N\Nc1ccccc1)c1c-2n(C)c2ccccc12 | Active |  |  |  | 
COc1ccc2c(c1)c1c(n2C)-c2ccccc2/C1=N\Nc1ccccc1 | Active |  |  |  | 
COc1ccc(N/N=C2\c3ccccc3-c3c2c2ccccc2n3C)cc1 | Active |  |  |  | 
NC(=S)N/N=C1\c2ccccc2-c2[nH]c3ccccc3c21 | Active | 7 | inactive | 50 | inactive
COc1cc([C@@H]2c3cc4c(cc3[C@@H](O[C@@H]3O[C@@H]5CO[C@@H](C)O[C@H]5[C@H](O)[C@H]3O)[C@H]3COC(=O)[C@H]23)OCO4)cc(OC)c1O [ETOPOSIDE] |  | 17 | inactive | 29 | 
Cn1c2c(c3ccccc31)/C(=N/Nc1ccccc1)c1ccccc1-2 | Active |  |  |  | 
COc1ccc2c(c1)/C(=N\O)c1c-2n(C)c2ccccc12 | Active | 5 | inactive | 60 | inactive
CN1c2ccccc2C2=C(O)c3ccccc3C21 (centres undefined) | Active |  |  |  | 
O/N=C1\c2ccccc2-c2[nH]c3ccccc3c21 | Active | 6 | inactive | 60 | inactive
O/N=C1\c2ccccc2-c2c1c1ccccc1n2Cc1ccccc1 | Active |  |  |  | 
COc1ccc(N/N=C2/c3cc(OC)c(OC)cc3-c3c2c2ccccc2n3C)cc1 | Active |  |  |  | 
